LGR2 antag: blocks bursicon-induced cAMP signaling via Drosophila LGR2; inhibition, % at 9.99 µM; 0.35% of 380,000 active; HEK293 LGR2, CRE-luciferase, bursicon-stimulated, 4 h; AID 720647;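 active = drop in luminescence signal, shown as inhibition above about 50% in the replicate tests, limit read from the data, passing the limit was not always enough; inconclusive = probably only some replicates passing the limit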;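 also: agonist challenge used bursicon conditioned medium at about half maximal strength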
Xi reactivation: activators of X-chromosome reactivation in mouse fibroblasts | activation, % at 7.58 µM | AID 743238 | 0.055% of 360,000 active | XiGFP mouse fibroblasts, % GFP-positive cells imaging, 3 d; cells co-treated with 5-aza-dC sensitizer; scaled so ellipticine positive control = 100%;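 active = mean normalized replicate activation at least 10% and every replicate at or above 10%; inconclusive = only one of the two criteria met; inactive = mean below 10% and not all replicates reach 10%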;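 also: 0% = median of on-plate neutral control wells and 100% = ellipticine 6 µM median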
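Assay system: SV40-immortalized XiGFP fibroblast cells, line 68-5-11; buffer or medium: DMEM plus 5-aza-dC sensitizer; compound: one concentration, pinned; timing: compounds 3 days, fix/stain 15 min at room temperature; benchmarks: positive control ellipticine, 6 µM final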
TROY signal inh: inhibitors of TROY-dependent NF-kB signaling; Q293 LMP1-TROYcd NF-kB luciferase reporter, 4 h; inhibition, % at 10 µM; 0.98% of 360,000 active;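 active = compounds whose plate-normalised and pattern-corrected inhibition of the luciferase reporter signal at the single screening dose is 50% or more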
TWEAK Fn14 block: TWEAK-Fn14 signaling inhibition; inhibition, % at 10 µM; AID 1159606; TWEAK-stimulated Fn14 reporter cells, luciferase luminescence, 8 h; 2% of 360,000 active; in the data active = inhibition above about 50%
FN deposition inh: fibronectin deposition inhibition; 0.086% of 350,000 active; inhibition, % at 12.6 µM; AH1F fibroblasts, Alexa488-fibronectin deposition fluorescence, overnight;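 active = mean inhibition across replicates of 30% or more, regardless of how many single replicates reach that level; inconclusive = mean under 30% yet at least half of replicates reach 30%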;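 also: positive control wells lacked labelled fibronectin entirely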
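Assay system: AH1F fibroblasts / Quantity: 10000 cells per well / Medium: DMEM plus 2% serum, read in PBS / Reagent: labelled fibronectin 24 nM / Dosing: single dose, pinned / Times: 1 h cell attachment, overnight exposure to compound and label / Signal: fluorescence, ex 485 nm, em 525 nm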
EWS-Fli block: EWS/Fli transcriptional activity inhibition; A673 NR0B1-luciferase reporter, viability-normalised; inhibition, % at 12.6 µM; 0.67% of 350,000 active;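 active = mean inhibition of at least 50% after viability correction, with every replicate also passing that limit; inconclusive = mean reaches 50% but only one of two replicates passes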;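 also: firefly luciferase signal divided by Alamar Blue viability fluorescence both relative to DMSO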
DNA binding: small molecule DNA binding by fluorescence polarization; salmon sperm DNA acridine orange fluorescence polarization; AC35, µM (titrated, usually from 68 µM), for inactives: at the top dose activity change, negative = DNA binding; 2% of 640 active; shares compounds with EWS-Fli block;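 active = fitted curve reaches a 35% signal fall AC35 below twice the sample's top valid tested dose, actives reach about 48 µM in these data; inactive = the rest, including activity in the rising direction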;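 also: lower polarization ratio signals compound binding to DNA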
Active calls of the source: *; ? = inconclusive; · = no result shown. Sampled rows, rich in hits. Any-hit rate of the full collection: about 2.3%.

SMILES	LGR2 antag	Xi reactivation	TROY signal inh	TWEAK Fn14 block	FN deposition inh	EWS-Fli block	DNA binding
CCC(C)(C(=O)NC1CCCC1)N(Cc1ccco1)C(=O)c1ccc2c(c1)OCO2 (stereo unspecified)	·	·	10.0	-33.8	-10.4	·	·
Cc1ccc(/C=C/C(=O)N2CCN(S(=O)(=O)c3c(C)c(C)cc(C)c3C)CC2)o1	6.5	0.0	11.4	16.8	·	85.4*	0.1%
COc1ccc(OC)c(-c2nnc3n2N=C(c2ccc(OC)c(OC4CCCC4)c2)CS3)c1	·	0.5	46.5	13.0	0.6	52.2*	-12.8%
CCc1ccc(Cn2ncc3c(C(=O)O)cc(C)nc32)cc1	-12.5	-0.1	3.6	11.4	3.2	75.4*	9.5%
BrC(=C\c1ccccc1)/C=N/Nc1ccc2nncn2n1	-15.6	0.2	-34.1	-12.2	8.6	-3.1	·
Cc1ccc(/C=C2\SC(=S)N(CCC(=O)NNC(=O)c3ccccc3O)C2=O)cc1	25.6	0.3	1.1	-17.0	-2.9	51.3*	5.4%
O=C(C[C@@H]1CC[C@@H]2[C@H](COC[C@H](O)CN2C(=O)c2ccc(F)cc2)O1)Nc1ccc(-c2ccccc2)cc1	2.3	0.0	·	·	-0.6	-20.3	·
CC(C)(C)c1ccc(Oc2ccc(NC(=O)c3ccccc3C(=O)O)cn2)cc1	4.4	0.0	14.9	34.7	-2.8	62.8*	2.2%
COc1cc(-c2nc3ccccc3s2)ccc1O	·	·	-17.3	-17.4	0.3	·	·
CC(C)(C)CC(=O)Nc1nnc(C(F)(F)F)s1	·	·	15.1	-1.5	4.2	·	·
CO[C@H]1CN(C)C(=O)c2cc(NS(=O)(=O)CC(F)(F)F)ccc2OC[C@@H](C)N(C(=O)NC(C)C)C[C@H]1C	-18.0	0.5	·	·	-5.3	10.5	·
BrC(=C\c1ccccc1)/C=N/n1cnnc1	85.7*	0.0	16.1	71.6*	9.5	67.5*	-8.0%
COc1ccc(CN(C)C(=O)c2cc(S(=O)(=O)Nc3ccccc3F)ccc2C)c(OC)c1	2.6	0.0	-19.0	53.0*	6.5	0.2	·
COc1ccc(Cn2cc3c(-c4ccc(F)cc4)nnc-3c3cc(OC)c(OC)cc32)cc1	31.1	80.5*	-33.2	-202.6	-16.3	66.4*	-24.7%
O=C(NC1CCC1)[C@H]1[C@H](CO)[C@H]2Cn3c(ccc(-c4ccccc4)c3=O)[C@H]2N1CC1CC1	-15.3	0.8	·	·	·	10.0	·
C[C@@H]1CCCCO[C@@H](CN(C)Cc2ccc(C(F)(F)F)cc2)[C@H](C)CN([C@H](C)CO)C(=O)c2cc(NC(=O)CCCN(C)C)ccc2O1	5.0	-0.8	·	·	·	11.8	·
COc1ccc2c3c([nH]c2c1)[C@H](CO)N(Cc1ccncc1)CC31CCN(C(=O)Cc2ccncc2)CC1	-2.4	0.3	·	·	·	0.9	·
CCC(=O)Nc1ccc2c(c1)OC[C@@H](C)N(Cc1ccccc1)C[C@@H](C)[C@@H](OC)CN(C)C2=O	-1.0	-0.2	·	·	-5.9	-7.5	·
Cc1ccc(/C=C2\SC(=S)N(CCCC(=O)NNC(=O)c3ccccc3O)C2=O)cc1	1.0	2.5	69.1*	87.2*	10.1	82.2*	9.1%
O=C(NC1CCCC1)N1CCCCN2[C@@H](CO)[C@@H](c3ccc(/C=C/c4ccccc4)cc3)[C@@H]2C1	26.2	0.1	·	·	·	72.7*	9.2%
CC(C)(C)c1ccc(Oc2ccc(N)cn2)cc1	-15.2	0.2	3.7	24.2	-6.8	71.3*	-13.6%
C[C@@H]1CN([C@H](C)CO)C(=O)c2cc(NC(=O)NC3CCCCC3)ccc2O[C@@H](C)CCCCO[C@@H]1CN(C)Cc1ccc(Cl)c(Cl)c1	7.9	0.0	·	·	-5.0	10.2	·
CN1c2ccc(Br)cc2[C@@H]2[C@@H](CCN2C(=O)Cc2cccnc2)[C@@H]1CO	13.2	0.1	·	·	-6.5	-7.3	·
COc1cccc(S(=O)(=O)N[C@@H]2CC[C@H](CCn3cc(-c4ccccc4OC)nn3)O[C@@H]2CO)c1	9.4	-0.1	·	·	2.7	7.5	·
C[C@@H]1CN([C@H](C)CO)S(=O)(=O)c2ccc(-c3cncnc3)cc2O[C@H]1CN(C)Cc1ccncc1	8.7	0.1	·	·	·	-7.4	·
SMILES	LGR2 antag	Xi reactivation	TROY signal inh	TWEAK Fn14 block	FN deposition inh	EWS-Fli block	DNA binding
COc1cccc(OC)c1C(=O)Nc1cc(C)nn1-c1nc2ccccc2[nH]1	6.0	0.0	29.8	38.1	-2.4	58.5*	2.3%
Nc1ccn([C@@H]2O[C@H](CO)[C@@H](O)C2O)c(=O)n1 (stereo partly specified)	27.5	0.9	22.7	-43.8	-1.5	50.5*	-7.4%
CCN(c1ccccc1)S(=O)(=O)c1cccc(C(=O)OCC(=O)c2c(N)n(C)c(=O)n(C)c2=O)c1	0.8	0.5	10.6	0.8	-1.8	4.9	·
Cc1ccc(C(=O)COC(=O)c2nc(Cl)ccc2Cl)cc1	10.5	0.1	-27.1	12.5	-6.1	-0.8	·
C/C(=N\OCc1cccc(C(=O)O)c1)c1ccc(Cl)cc1	100.3*	0.0	-72.7	-4.4	-1.7	84.2*	-13.8%
COc1ccc(S(=O)(=O)Nc2ccc3c(c2)C(=O)N([C@H](C)CO)C[C@@H](C)[C@@H](CN(C)Cc2ccc(C(=O)Nc4ccccc4N)cc2)O3)cc1	-8.9	-0.1	·	·	·	56.0*	-0.9%
COc1cc2c(cc1[N+](=O)[O-])-c1ccc([N+](=O)[O-])cc1C2=NNC(N)=S	·	·	-36.2	-101.5	·	·	·
COC(=O)C[C@H]1CC[C@H]2[C@H](COc3ccc(NC(=O)Nc4cccc(Cl)c4)cc3C(=O)N2C)O1	4.0	0.2	·	·	-13.1	79.6*	-4.3%
Cc1nc(N)nc(N)c1-c1ccc(Cl)c(Cl)c1	17.2	0.7	4.1	12.1	·	52.9*	-5.9%
C=CC[n+]1c(-c2ccc(C)cc2)csc1Nc1ccc(NC(C)=O)cc1	-39.3	0.1	40.8	51.2*	-5.1	62.2*	-5.7%
Cc1cc(C)c2sc(NNC(=O)c3ccc(S(=O)(=O)N4CCc5ccccc5C4)cc3)nc2c1	·	0.4	14.8	15.9	9.7	53.9*	-5.2%
O=C1C(=O)N(Cc2cccs2)c2ccccc21	16.1	0.1	-16.5	-15.8	-6.6	65.5*	-9.3%
